This is an account of results in ChEMBL document CHEMBL1143018, “Synthesis and activity studies of analogues of the rat selective toxicant norbormide” (Bioorg Med Chem, 2007).

Activity calls are given as the source filed them. The rule behind the calls is not given here.

Assay [1] concerns Heart. The assay can be described thus: Coronaroconstriction in Wistar rat heart Langendorff preparations at 1 uM. The assay is classed as functional, tissue-based.
In assay [2] the test system is Aorta. The assay can be described thus: Vasodilation activity assessed as inhibition of KCl-induced contraction in Wistar rat aorta at 50 uM. Type of assay: functional. In short, it runs like this: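 Rat aortic rings were contracted with 90 mM KCl with and without a maximal concentration of compound. Inhibition was calculated as 100 × (C − AC)/C, where C and AC are the contractile effects in milligrams with KCl alone and with compound.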

In assay [3] the test system is Rattus norvegicus. The assay can be described thus: Toxicity in Wistar rat assessed as death at 20 mg/kg, ip after 1 hr. Type of assay: functional, organism-based. Set-up: dose 20 mg/kg.
Assay [4] can be described thus: Vasoconstriction effect in Wistar rat caudal artery. The assay is classed as functional, tissue-based. In outline: (§1)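 Endothelium-denuded rat caudal artery rings; denudation was confirmed by absence of carbamylcholine-induced relaxation. Cumulative concentration–response curves were run over 0.1–50 µM. Contractions were expressed as a percentage of the 90 mM KCl-induced contraction. Values are mean of at least 4 rings.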

The nature of assay [5]: Vasoconstriction effect in Wistar rat caudal artery relative to KCl. Type of assay: functional, tissue-based. In outline: as §1
For assay [6], the system named is Rattus norvegicus. The assay can be described thus: Toxicity in Wistar rat assessed as death at 40 mg/kg, ip after 1 hr. The assay is classed as functional, organism-based. Set-up: dose 40 mg/kg. In outline: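 Four male Wistar rats (150–250 g) per compound. Drug was dissolved in DMSO at 40 mg/kg and injected intraperitoneally. Animals were kept in a quiet room and watched every 15 min for early signs of toxicity. Four rats given solvent alone served as controls.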

Assay [7] relates to Liver. The assay can be described thus: Stimulation of mitochondrial permeability transition measured by Ca2+ retention capacity of Wistar Albino rat liver mitochondria at 50 uM. The assay is classed as functional. In outline:
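Liver mitochondria from Albino Wistar rats, isolated by differential centrifugation and suspended in Tris/HCl pH 7.4 with 0.25 M sucrose and 0.1 mM EGTA. Only preparations with RCR ≥ 3.0 (Clark electrode, succinate, 25 °C) were used. MPT was induced by Ca2+ at 25 °C in medium of 200 mM sucrose, 10 mM Tris–MOPS, 10 µM EGTA–Tris, 1 mM Pi, 0.5 µg/mL oligomycin, 5 mM succinate, 2 µM rotenone, pH 7.4.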

The test system of assay [8] is Liver. The assay can be described thus: Stimulation of mitochondrial permeability transition measured by Ca2+ retention capacity of mouse liver mitochondria. Type of assay: functional.

As for `O=C1NC(=O)[C@H]2C3C=C(C(O)(c4ccccc4)c4ccccn4)C(C3)[C@@H]12` (stereo not given in full), the outcome in assay [1] was inactive.

For the molecule `CC(O)(c1ccccc1)c1ccccn1` (stereo not given), the result in assay [1] was inactive.

Regarding `O=C1NC(=O)[C@H]2C3CC(C=C3C(O)(c3ccccc3)c3ccccn3)[C@@H]12` (stereo not given in full), in assay [1], the outcome was inactive.

As a reminder, the inhibition is the percentage by which the read-out fell short of the control. With `OC(C1=CC2CCC1/C2=C(\c1ccccc1)c1ccccn1)(c1ccccc1)c1ccccn1` (mixture of isomers), the result in assay [1] was inactive. In assay [2], the inhibition at 50 µM was found to be 60%. Besides, the Activity entry in assay [3] was “Not toxic”.

With `O=C1CCC(=O)N1`, in assay [1], the outcome was inactive.

One may read the EC50 as the concentration needed to bring the measured effect to its halfway point. A lower EC50 goes with greater potency. As to `O=C1NC(=O)C2C3C(C(O)(c4ccccc4)c4ccccn4)=CC(/C3=C(/c3ccccc3)c3ccccn3)C12` (stereo not given), the outcome in assay [1] was Active. The inhibition at 50 µM in assay [2] was 64%. The molecule further yielded a half-maximal effective concentration (EC50) in assay [4] of 1 µM. Further, the Activity in assay [5] was 209%; in assay [3] it was “Toxic”.

Take `O=C1NC(=O)[C@H]2C3C=CC(C3)[C@@H]12`: the result in assay [1] was inactive.

For the molecule `OC(C1=CC2CCC1C2)(c1ccccc1)c1ccccn1` (mixture of isomers), the result in assay [1] was inactive. In addition, in assay [2], the inhibition at 50 µM worked out at 69%. In addition, the Activity result in assay [3] is “Not toxic”.

For `O=C1NC(=O)[C@H]2C3C(C(O)(c4ccccc4)c4ccccn4)=CC(C3=C(c3ccccc3)c3ccccc3)[C@@H]12` (stereo not given in full), the outcome in assay [1] was Active. The inhibition at 50 µM in assay [2] turned out to be 42%. For the same molecule, the response in assay [4] was half-maximal at 4.2 µM (EC50). In addition, the Activity in assay [5] was 185%; in assay [6], “Toxic”.

Turning to `C=C(c1ccccc1)c1ccccn1`, the result in assay [1] and in assay [8] was inactive. Also, the EC50 in assay [4] came to 11 µM. The Activity is 185% in assay [5] and “Not toxic” in assay [3]. For the same molecule, in assay [7], the result was Active.

As to `O=C1NC(=O)C2C3OC(C=C3C(O)(c3ccccc3)c3ccccn3)C12` (stereo not given), the result in assay [1] was inactive.

In the case of `O=C1NC(=O)[C@H]2C3C=C(C(O)(c4ccccc4)c4ccccn4)C(C3=C(c3ccccc3)c3ccccc3)[C@@H]12` (stereo not given in full), the outcome in assay [1] was inactive. Besides, in assay [2], the inhibition at 50 µM was 31%.

As for `O=C1NC(=O)C2C3C=CC(C3=C(c3ccccc3)c3ccccn3)C12` (stereo not given), in assay [1], the result was inactive. This molecule yielded an EC50 in assay [4] of 7.8 µM. In addition, the Activity in assay [5] is 193%; in assay [3] it was “Not toxic”. Moreover, in assay [7], the result was Active.
